The results in this text go back to the M2OR odorant receptor database.
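Note: active if original authors judged signal statistically different from baseline.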

This assay concerns the target T1, OR2W3 (Homo sapiens) (UniProt Q7Z3T1).
T1 sequence (whole entry): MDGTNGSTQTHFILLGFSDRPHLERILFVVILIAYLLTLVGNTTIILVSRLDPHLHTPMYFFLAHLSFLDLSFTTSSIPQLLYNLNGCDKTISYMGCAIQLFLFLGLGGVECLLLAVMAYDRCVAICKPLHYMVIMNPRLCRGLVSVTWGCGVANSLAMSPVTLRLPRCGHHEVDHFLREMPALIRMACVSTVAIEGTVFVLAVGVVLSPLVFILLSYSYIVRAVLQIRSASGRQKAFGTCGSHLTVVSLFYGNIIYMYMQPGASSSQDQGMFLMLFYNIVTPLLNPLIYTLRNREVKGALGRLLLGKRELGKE
The settings on record: stereoisomer not certain. The method in brief:
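Whether a receptor–molecule pair is responsive (active) rests on the original authors' judgment that its measured signal was statistically different from baseline. Pairs without that judgment are non-responsive (inactive). Sources used varied assay methods, commonly transient luciferase assays in mammalian cell lines.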
With `CCCCCCCCCCCC(=O)OCC`, the “odorant receptor agonist call” value is “inactive”.

On to `CCC(O)CC`, for which the “odorant receptor agonist call” value is “inactive”.

`C=C(C)C1CC=C(C)CC1` (stereo unspecified): the “odorant receptor agonist call” value was “inactive”.

Regarding `CCCCCCCC(=O)OCC`, the “odorant receptor agonist call” value was “inactive”.

For the compound `CCCCCCCCO`, the “odorant receptor agonist call” value was “inactive”.

For the compound `CCCCC(=O)C(C)=O`, the “odorant receptor agonist call” value is “inactive”.

`CCCCCCCCCCCCO`: the “odorant receptor agonist call” value was “inactive”.

In the case of `CCCCCCCCCC(=O)OCC`, the “odorant receptor agonist call” value was “inactive”.

For the compound `CCC(=O)O`, the “odorant receptor agonist call” value was “inactive”.

With `CC(=O)O`, the “odorant receptor agonist call” value is “inactive”.

As for `CCCCCCCCCCCCCCCC(=O)[O-].[H+]`, the “odorant receptor agonist call” value was “inactive”.

As to `CCCC(=O)CC`, the “odorant receptor agonist call” value is “inactive”.

With `CC(C)=CCCC(C)=CCO`, the “odorant receptor agonist call” value is “inactive”.

Take `CCCCCCCCCCCCCCCC(=O)OC`: the “odorant receptor agonist call” value was “inactive”.

In the case of `C=C1CCC2CC1C2(C)C` (stereo unspecified), the “odorant receptor agonist call” value was “inactive”.

For `CC(C)=CCCC(C)=CCCC(C)=CCO`, the “odorant receptor agonist call” value was “inactive”.

On to `Cc1cnc(C)cn1`, for which the “odorant receptor agonist call” value was “inactive”.

Consider `CCCCCCCCCCCC(=O)OC`, for which the “odorant receptor agonist call” value is “inactive”.

For the compound `CC(O)C(=O)[O-].[H+]` (stereo unspecified), the “odorant receptor agonist call” value was “inactive”.

As for `CCCCCCCCCCCCCCCCCC(=O)OC`, the “odorant receptor agonist call” value was “inactive”.

For the compound `COc1ccc2[nH]cc(CCNC(C)=O)c2c1`, the “odorant receptor agonist call” value was “inactive”.

For the compound `CCCCCCCCCCCCCCCCCC(=O)OCC`, the “odorant receptor agonist call” value was “inactive”.

In the case of `CC1=CCC2CC1C2(C)C` (stereo unspecified), the “odorant receptor agonist call” value is “inactive”.

As for `CCCCCCCC(=O)OC`, the “odorant receptor agonist call” value is “inactive”.

Take `CCCCCCCCCCCCCC(=O)OC`: the “odorant receptor agonist call” value is “inactive”.

On to `CCCO`, for which the “odorant receptor agonist call” value was “inactive”.

Consider `CCCCCCCCCC(=O)OC`, for which the “odorant receptor agonist call” value is “inactive”.

For `CCCCCCCCCCCCCCCCCC(=O)[O-].[H+]`, the “odorant receptor agonist call” value is “inactive”.

Regarding `CCCCCCCCCCCCCCCC(=O)OCC`, the “odorant receptor agonist call” value is “inactive”.

On to `CCCCCCCCCCCCCCC(=O)O`, for which the “odorant receptor agonist call” value is “inactive”.

As to `O=c1ccc2ccccc2o1`, the “odorant receptor agonist call” value was “inactive”.

Turning to `CCCCCCCCCCCC(=O)O`, the “odorant receptor agonist call” value is “inactive”.

As for `Cc1cccc(C)c1C`, the “odorant receptor agonist call” value is “inactive”.

As for `Cc1ccc(C(C)C)cc1`, the “odorant receptor agonist call” value was “inactive”.

On to `CCC(C)CO` (stereo unspecified), for which the “odorant receptor agonist call” value is “inactive”.

As for `CCCCCCCCCCCCCC(=O)OCC`, the “odorant receptor agonist call” value is “inactive”.
